Data on two compounds can be found in paper PMC2859091 (Journal of natural products, 2010).

Assay [1] relates to Candida albicans (ATCC 44506). The experiment in a line: Antimicrobial assay, C. albicans. The following applies: at the concentrations tested. The assay is classed as cell-based.
Assay [2] relates to PANC-1 pancreatic carcinoma. In words: Cytotoxicity. The assay is classed as cell-based, human. The essentials:
(§1)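 Test compound assessed for effect on proliferation of human PANC-1 pancreatic carcinoma and DLD-1 colorectal adenocarcinoma cells, both lines obtained from ATCC. The procedure follows a previously described protocol. Each sample was assayed at least three times to derive the final value.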

The test system of assay [3] is Pseudomonas aeruginosa (ATCC 27853). The experiment in a line: Antimicrobial assay, P. aeruginosa. The assay is classed as cell-based. As to conditions: at the concentrations tested.
Assay [4] deals with DLD-1 human colorectal adenocarcinoma. The experiment in a line: Cytotoxicity. The assay is classed as cell-based. The essentials:
as §1

Another assay has as its target MCL-1 binding to Bak (Homo sapiens, UniProt Q07820). In words: MCL-1 assay.
Assay [5] deals with NCI/ADR-Res (multi drug resistant ovarian cancer cell line). The experiment in a line: Cytotoxicity. The assay is classed as cell-based, human. As to conditions: at a concentration of 5.2 µM.

MCL-1 binding to Bak, sequence (Q07820 whole entry): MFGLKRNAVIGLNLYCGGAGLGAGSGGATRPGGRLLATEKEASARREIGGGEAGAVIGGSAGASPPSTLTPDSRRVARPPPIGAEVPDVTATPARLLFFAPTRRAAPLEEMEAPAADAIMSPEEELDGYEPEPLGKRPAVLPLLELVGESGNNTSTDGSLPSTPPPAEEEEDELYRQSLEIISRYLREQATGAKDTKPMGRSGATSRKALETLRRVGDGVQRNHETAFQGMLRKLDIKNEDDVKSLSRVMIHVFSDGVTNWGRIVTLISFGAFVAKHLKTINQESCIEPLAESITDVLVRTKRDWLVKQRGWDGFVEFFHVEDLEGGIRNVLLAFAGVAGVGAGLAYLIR

Turning to `CCC[C@@H](O)Cc1c(Br)c(O)c2c(=O)c3c(O)cc(O)c4c5c(O)cc(O)c6c(=O)c7c(O)c(Br)c(C[C@H](C)O)c8c1c2c(c34)c(c65)c78` [Gymnochrome E, 1,6,8,10,11,13-hexahydroxy-2,5-dibromo-3-(2-hydroxypropyl)-4-(2-hydroxypentyl)-phenanthroperylene-7,14-quinone], in assay [1], the “activity against Candida albicans” value is recorded as “did not show activity”. For the same compound, the “inhibitory activity against PANC-1” value in assay [2] (at a concentration of 6.4 µM) was “did not show significant inhibitory activity”. The “activity against Pseudomonas aeruginosa” value in assay [3] is on record as “did not show activity”. Besides, the “inhibitory activity against DLD-1” value in assay [4] (at a concentration of 6.4 µM) was “did not show significant inhibitory activity”.
`CCC[C@@H](O)Cc1c(Br)c(O)c2c(=O)c3c(O)c(Br)c(O)c4c5c(O)c(Br)c(O)c6c(=O)c7c(O)c(Br)c(C[C@H](O)CCC)c8c1c2c(c34)c(c65)c78` [Gymnochrome F, 1,6,8,10,11,13-hexahydroxy-2,5,9,12-tetrabromo-3,4-(2-hydroxypentyl)-phenanthroperylene-7,14-quinone]: the “activity against Candida albicans” value in assay [1] was “did not show activity”. In addition, the “inhibitory activity against PANC-1” value in assay [2] (at a concentration of 5.2 µM) is given as “did not show significant inhibitory activity”. Also, the “activity against Pseudomonas aeruginosa” value in assay [3] was “did not show activity”. Also, on MCL-1 binding to Bak, the “inhibition of MCL-1 binding to Bak (in words)” value is recorded as “moderate inhibitor”. The “inhibitory activity against NCI/ADR-Res” value in assay [5] was “did not show significant inhibitory activity”. The “inhibitory activity against DLD-1” value in assay [4] (at a concentration of 5.2 µM) is on record as “did not show significant inhibitory activity”.
